The source made the active and inactive calls. The calls are words filed in the database; no cut-off is given here.

The test system of data set [1] is 3T3-L1. Briefly: Activation of AMPK pathway in mouse 3T3-L1 cells assessed as increase in […] mRNA expression at 1 uM after 24 hrs by RT-qPCR analysis. Type of data set: cell-based. As to conditions: filed as activator.
A short description of data set [2]: Clearance in Sprague-Dawley rat at 2 mg/kg, iv up to 24 hrs by LC-MS/MS analysis. The note with it: in vivo.
The nature of data set [3]: AUC(0 to t) in Sprague-Dawley rat at 2 mg/kg, iv up to 24 hrs by LC-MS/MS analysis. The note with it: in vivo.
Data set [4] can be described thus: MRT(0 to infinity) in Sprague-Dawley rat at 2 mg/kg, iv up to 24 hrs by LC-MS/MS analysis. As to conditions: in vivo.
In data set [5] the test system is C2C12. The experiment in a line: Activation of AMPK pathway in mouse C2C12 cells assessed as increase in glucose uptake at 0.3 to 1 uM after 6 hrs in presence of insulin by 2-NBDG/Hoechst 33342 staining based Confocal microscopic method. Type of data set: cell-based. The note with it: filed as activator, dose 0.3-1 µM. Summed up: (§1)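 C2C12 myoblasts kept in DMEM with 10% FBS and 1% penicillin/streptomycin at 37 °C under 5% CO2.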

Data set [6] has as its system Mus musculus. Briefly: Anti-hyperglycemic activity in high fat diet-induced obese C57BL/6J mouse model assessed as decrease in blood glucose level at 20 mg/kg, ip. As to conditions: time hrs <=24, TDE = time-dependent effect. Type of data set: functional, organism-based. In short, it runs like this: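 C57BL/6J mice fed HFC diet (60% fat, 1% cholesterol). Single i.p. injection of saline or compound at 20 mg/kg. Blood glucose measured with a glucose monitor at 0, 0.5, 1, 2, 4, 8, 12 and 24 h.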

The subject of data set [7] is Mus musculus. Briefly: Antiobesity activity in high fat diet-induced obese C57BL/6J mouse model assessed as decrease in AUC of ITT at 20 mg/kg, ip administered for every other days for 6 weeks by ITT method. Type of data set: functional, organism-based. In short, it runs like this:
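Male C57BL/6J mice on HFC diet dosed i.p. For GTT, after 3 weeks of treatment: 6 h fast, then i.p. glucose 2 g/kg. For ITT, after 6 weeks: 6 h fast, then i.p. insulin 0.4 U/mouse. Tail-vein glucose measured at 0, 15, 30, 60 and 120 min; AUC calculated.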

Data set [8] relates to Mus musculus. The experiment in a line: Antiobesity activity in high fat diet-induced obese C57BL/6J mouse model assessed as decrease in size of adipocytes at 20 mg/kg, ip administered for every other days for 6 weeks by H and E staining based assay. Type of data set: functional, organism-based.
The subject of data set [9] is C2C12. Briefly: Activation of AMPK pathway in mouse C2C12 cells assessed as increase in glucose uptake at 1 uM after 6 hrs in presence of LY-294002 by 2-NBDG/Hoechst 33342 staining based Confocal microscopic method. Type of data set: cell-based. As to conditions: filed as activator. In short, it runs like this: as §1
Data set [10] has as its system 3T3-L1. The experiment in a line: Activation of AMPK pathway in adipogenic cocktail-induced mouse 3T3-L1 cells assessed as increase in AMP to ATP ratio at 0.3 to 1 uM after 24 hrs. The note with it: filed as activator, dose 0.3-1 µM. Type of data set: cell-based.
The subject of data set [11] is 3T3-L1. Briefly: Inhibition of mouse 3T3-L1 cells adipocyte differentiation assessed as reduction in adipogenic cocktail-induced fatty acid synthase protein expression at 0.3 to 1 uM after 6 days by Western blot analysis. As to conditions: dose 0.3-1 µM, time 6.0 day. Type of data set: functional, cell-based. In short, it runs like this:
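3T3-L1 preadipocytes were differentiated with cocktail for 3 days, then insulin medium for 3 days, with compound (0.3 or 1 µM) present throughout. Cells were harvested on day 6 and proteins measured by Western blot, with densitometry normalized to actin.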
On the technique in general: A western blot detects proteins with antibodies after separation by electrophoresis.

Data set [12] deals with 3T3-L1. Briefly: Inhibition of mouse 3T3-L1 cells adipocyte differentiation assessed as reduction in adipogenic cocktail-induced C/EBPalpha protein expression at 0.3 to 1 uM after 24 hrs by Western blot analysis. Type of data set: functional, cell-based. The note with it: dose 0.3-1 µM. Summed up:
(§2)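 3T3-L1 preadipocytes were exposed to adipogenic cocktail with compound (0.3 or 1 µM) and harvested on day 1. Lysates were resolved by SDS-PAGE, immunoblotted (primary antibody overnight at 4 °C, HRP secondary) and quantified by densitometry normalized to actin.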

In data set [13] the test system is 3T3-L1. The experiment in a line: Inhibition of mouse 3T3-L1 cells adipocyte differentiation assessed as reduction in adipogenic cocktail-induced SREBP-1c protein expression at 0.3 to 1 uM after 24 hrs by Western blot analysis. Type of data set: functional, cell-based. As to conditions: dose 0.3-1 µM. In short, it runs like this:
as §2

Regarding `CN(C)CCCNc1nc(-c2[nH]c3ccccc3c2C=O)nc2ccccc12`, the result in the data set on 3T3-L1 [1] was Active. Besides, the clearance in data set [2] is 125 mL/min/kg. Moreover, the AUC(0-t) at 24 h in data set [3] came to 635 ng·h/mL. Further, in [4], the mean residence time MRT inf came to 3.56 h.
As to `COc1ccc2[nH]c(-c3nc(NCCCCN4CCCC4)c4ccccc4n3)c(C=O)c2c1`, the result in the data set with C2C12 [5], with Mus musculus [7], with Mus musculus [8], in the data set with C2C12 [9] and in the data set with 3T3-L1 [10] was Active. Also, in the data set on Mus musculus [6], the Activity entry is “Tde”. In addition, the inhibition entry with 3T3-L1 [11], in the data set on 3T3-L1 [12] and with 3T3-L1 [13] was “Active” throughout.

As usually defined, the clearance is a measure of how efficiently the substance is removed, as volume per time. High values mean efficient removal, low ones inefficient removal. As a reminder, the AUC(0-t) is exposure summed from dosing to a finite time, without extrapolation to infinity. The low end stands for low exposure, the high end for high exposure. Usually MRT inf stands for the average time that molecules of a dose stay in the body.
